{"source": "ChEMBL document CHEMBL5356931", "about": "“Medicinal chemistry approaches to target the MNK-eIF4E axis in cancer” (RSC Med Chem, 2023)", "key": {"[1]": {"molecular_target": "T1, Eukaryotic translation initiation factor 4E (Homo sapiens, UniProt P06730)", "T1 sequence (P06730 whole entry)": "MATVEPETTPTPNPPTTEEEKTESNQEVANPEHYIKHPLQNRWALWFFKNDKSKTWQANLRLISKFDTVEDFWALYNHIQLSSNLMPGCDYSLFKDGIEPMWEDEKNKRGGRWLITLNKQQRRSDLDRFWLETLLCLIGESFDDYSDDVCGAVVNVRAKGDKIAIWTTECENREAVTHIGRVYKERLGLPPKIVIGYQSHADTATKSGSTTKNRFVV", "assay": "Binding affinity to eIF4E (unknown origin) assessed as dissociation constant"}, "[2]": {"assay": "Solubility of compound at pH 7.4", "format": "physicochemical", "settings": "buffer"}, "[3]": {"assay": "Solubility of the compound", "format": "physicochemical"}, "[4]": {"molecular_target": "MAP kinase-interacting serine/threonine-protein kinase 2 (Homo sapiens, UniProt Q9HBH9)", "sequence (Q9HBH9 whole entry)": "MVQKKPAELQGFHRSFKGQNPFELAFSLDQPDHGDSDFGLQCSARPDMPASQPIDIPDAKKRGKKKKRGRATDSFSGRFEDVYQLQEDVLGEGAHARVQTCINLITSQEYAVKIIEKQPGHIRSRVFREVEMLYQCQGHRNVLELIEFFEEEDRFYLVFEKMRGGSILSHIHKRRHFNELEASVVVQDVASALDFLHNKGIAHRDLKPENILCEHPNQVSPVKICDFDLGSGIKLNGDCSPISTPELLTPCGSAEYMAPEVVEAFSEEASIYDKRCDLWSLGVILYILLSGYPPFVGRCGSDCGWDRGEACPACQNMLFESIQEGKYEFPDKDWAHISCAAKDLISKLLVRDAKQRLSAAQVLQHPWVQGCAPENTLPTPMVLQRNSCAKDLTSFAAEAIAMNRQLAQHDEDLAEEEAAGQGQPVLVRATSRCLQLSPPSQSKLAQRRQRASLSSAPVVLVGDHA", "assay": "Inhibition of MNK2 (unknown origin)"}, "K562 [5]": {"tested_on": "K562", "assay": "animal or person", "settings": "Mus musculus, K562, read-out: TGI"}, "K562 [6]": {"tested_on": "K562", "assay": "animal or person", "settings": "Mus musculus, K562, read-out: TGI", "remark": "listed apart in the source"}, "[7]": {"molecular_target": "T2, Tyrosine-protein kinase ABL1 (Homo sapiens, UniProt P00519)", "T2 sequence (P00519 whole entry)": "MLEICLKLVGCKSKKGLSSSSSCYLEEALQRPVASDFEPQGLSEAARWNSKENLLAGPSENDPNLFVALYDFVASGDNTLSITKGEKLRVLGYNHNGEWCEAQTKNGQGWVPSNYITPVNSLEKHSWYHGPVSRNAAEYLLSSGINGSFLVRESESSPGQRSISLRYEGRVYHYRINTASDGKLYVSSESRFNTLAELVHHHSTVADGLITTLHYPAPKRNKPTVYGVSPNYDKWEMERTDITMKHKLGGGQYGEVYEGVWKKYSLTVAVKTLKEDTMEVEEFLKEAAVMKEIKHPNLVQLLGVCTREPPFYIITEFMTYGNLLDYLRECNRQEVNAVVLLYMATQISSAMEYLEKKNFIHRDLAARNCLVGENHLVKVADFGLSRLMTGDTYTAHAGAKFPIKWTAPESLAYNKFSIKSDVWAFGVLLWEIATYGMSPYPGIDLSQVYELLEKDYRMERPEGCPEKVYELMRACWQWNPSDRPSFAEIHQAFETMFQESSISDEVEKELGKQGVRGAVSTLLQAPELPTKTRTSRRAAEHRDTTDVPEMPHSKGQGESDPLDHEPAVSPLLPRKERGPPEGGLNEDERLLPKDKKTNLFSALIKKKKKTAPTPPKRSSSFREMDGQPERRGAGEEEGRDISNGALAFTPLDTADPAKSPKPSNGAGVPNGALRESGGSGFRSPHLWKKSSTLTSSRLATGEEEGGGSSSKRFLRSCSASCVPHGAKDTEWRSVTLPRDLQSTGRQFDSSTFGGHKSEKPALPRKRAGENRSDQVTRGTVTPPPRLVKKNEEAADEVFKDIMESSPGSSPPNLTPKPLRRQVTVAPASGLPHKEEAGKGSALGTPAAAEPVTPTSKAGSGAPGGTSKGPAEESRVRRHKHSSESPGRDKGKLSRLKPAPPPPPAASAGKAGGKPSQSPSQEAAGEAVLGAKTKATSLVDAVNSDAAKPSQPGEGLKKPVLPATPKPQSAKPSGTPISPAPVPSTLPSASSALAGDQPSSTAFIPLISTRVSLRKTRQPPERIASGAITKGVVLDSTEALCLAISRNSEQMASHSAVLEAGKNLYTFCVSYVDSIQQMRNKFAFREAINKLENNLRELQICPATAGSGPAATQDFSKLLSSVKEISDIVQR", "assay": "Inhibition of ABL1 (unknown origin)"}, "[8]": {"molecular_target": "Proto-oncogene tyrosine-protein kinase receptor Ret (Homo sapiens, UniProt P07949)", "sequence (P07949 whole entry)": "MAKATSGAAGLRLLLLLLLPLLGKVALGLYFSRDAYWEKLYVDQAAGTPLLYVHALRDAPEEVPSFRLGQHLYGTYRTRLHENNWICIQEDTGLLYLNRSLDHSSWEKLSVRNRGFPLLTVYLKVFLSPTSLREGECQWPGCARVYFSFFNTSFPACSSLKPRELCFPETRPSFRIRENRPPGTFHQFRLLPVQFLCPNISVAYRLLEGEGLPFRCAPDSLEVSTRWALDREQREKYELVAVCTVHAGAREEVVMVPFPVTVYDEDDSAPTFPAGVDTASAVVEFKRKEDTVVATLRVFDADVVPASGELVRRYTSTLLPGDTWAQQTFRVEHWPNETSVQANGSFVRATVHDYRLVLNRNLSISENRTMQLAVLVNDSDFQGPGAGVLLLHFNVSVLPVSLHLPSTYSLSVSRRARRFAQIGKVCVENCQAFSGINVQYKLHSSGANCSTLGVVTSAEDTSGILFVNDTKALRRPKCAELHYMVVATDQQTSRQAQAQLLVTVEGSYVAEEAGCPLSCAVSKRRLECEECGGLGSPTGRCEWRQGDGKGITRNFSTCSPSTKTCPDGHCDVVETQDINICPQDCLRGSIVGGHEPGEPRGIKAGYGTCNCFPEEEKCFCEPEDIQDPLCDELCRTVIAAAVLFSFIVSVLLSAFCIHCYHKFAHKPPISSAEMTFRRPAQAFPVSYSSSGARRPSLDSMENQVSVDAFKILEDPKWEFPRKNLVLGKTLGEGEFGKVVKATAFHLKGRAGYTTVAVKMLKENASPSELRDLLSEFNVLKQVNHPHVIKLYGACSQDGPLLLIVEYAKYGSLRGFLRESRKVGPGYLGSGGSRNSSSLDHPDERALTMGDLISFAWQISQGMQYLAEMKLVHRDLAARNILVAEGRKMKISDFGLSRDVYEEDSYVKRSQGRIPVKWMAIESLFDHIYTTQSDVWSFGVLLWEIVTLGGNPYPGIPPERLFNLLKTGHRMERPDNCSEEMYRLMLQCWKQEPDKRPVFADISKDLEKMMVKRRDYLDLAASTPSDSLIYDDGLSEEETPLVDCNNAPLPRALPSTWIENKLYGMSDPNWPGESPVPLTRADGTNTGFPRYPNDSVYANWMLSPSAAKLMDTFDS", "assay": "Inhibition of RET (unknown origin)"}, "[9]": {"assay": "Half life in CD-1 mouse at 5 mg/kg, iv", "format": "ADME, organism-based, CD1", "settings": "in vivo"}, "[10]": {"molecular_target": "T3, Receptor-type tyrosine-protein kinase FLT3 (Homo sapiens, UniProt P36888)", "T3 sequence (P36888 whole entry)": "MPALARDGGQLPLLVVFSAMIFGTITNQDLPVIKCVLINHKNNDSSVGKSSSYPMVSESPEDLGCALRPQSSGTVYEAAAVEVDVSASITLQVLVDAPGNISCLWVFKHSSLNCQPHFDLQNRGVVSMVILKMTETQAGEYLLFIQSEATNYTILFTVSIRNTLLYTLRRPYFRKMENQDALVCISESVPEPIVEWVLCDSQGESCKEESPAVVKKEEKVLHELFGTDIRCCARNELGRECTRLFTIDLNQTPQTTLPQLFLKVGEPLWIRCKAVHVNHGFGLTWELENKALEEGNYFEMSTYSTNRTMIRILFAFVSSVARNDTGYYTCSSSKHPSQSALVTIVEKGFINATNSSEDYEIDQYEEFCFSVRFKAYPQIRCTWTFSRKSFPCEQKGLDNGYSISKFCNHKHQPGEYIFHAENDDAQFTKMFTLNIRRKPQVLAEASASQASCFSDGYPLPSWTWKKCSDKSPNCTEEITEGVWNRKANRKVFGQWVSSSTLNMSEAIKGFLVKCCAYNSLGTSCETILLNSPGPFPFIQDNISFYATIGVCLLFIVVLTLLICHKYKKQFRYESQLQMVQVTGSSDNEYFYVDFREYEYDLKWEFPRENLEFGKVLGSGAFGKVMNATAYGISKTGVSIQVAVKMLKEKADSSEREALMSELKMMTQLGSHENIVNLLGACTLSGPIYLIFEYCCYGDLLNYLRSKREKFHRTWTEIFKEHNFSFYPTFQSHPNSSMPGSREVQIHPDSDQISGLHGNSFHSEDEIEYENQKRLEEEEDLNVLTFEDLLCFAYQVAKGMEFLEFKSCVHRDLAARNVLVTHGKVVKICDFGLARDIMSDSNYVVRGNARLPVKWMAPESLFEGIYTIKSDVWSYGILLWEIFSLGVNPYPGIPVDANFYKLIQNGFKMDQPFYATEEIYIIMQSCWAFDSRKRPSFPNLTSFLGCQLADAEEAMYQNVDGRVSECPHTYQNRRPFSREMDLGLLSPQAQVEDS", "assay": "Inhibition of FLT3 (unknown origin)"}, "[11]": {"molecular_target": "Vascular endothelial growth factor receptor 2 (Homo sapiens, UniProt P35968)", "sequence (P35968 whole entry)": "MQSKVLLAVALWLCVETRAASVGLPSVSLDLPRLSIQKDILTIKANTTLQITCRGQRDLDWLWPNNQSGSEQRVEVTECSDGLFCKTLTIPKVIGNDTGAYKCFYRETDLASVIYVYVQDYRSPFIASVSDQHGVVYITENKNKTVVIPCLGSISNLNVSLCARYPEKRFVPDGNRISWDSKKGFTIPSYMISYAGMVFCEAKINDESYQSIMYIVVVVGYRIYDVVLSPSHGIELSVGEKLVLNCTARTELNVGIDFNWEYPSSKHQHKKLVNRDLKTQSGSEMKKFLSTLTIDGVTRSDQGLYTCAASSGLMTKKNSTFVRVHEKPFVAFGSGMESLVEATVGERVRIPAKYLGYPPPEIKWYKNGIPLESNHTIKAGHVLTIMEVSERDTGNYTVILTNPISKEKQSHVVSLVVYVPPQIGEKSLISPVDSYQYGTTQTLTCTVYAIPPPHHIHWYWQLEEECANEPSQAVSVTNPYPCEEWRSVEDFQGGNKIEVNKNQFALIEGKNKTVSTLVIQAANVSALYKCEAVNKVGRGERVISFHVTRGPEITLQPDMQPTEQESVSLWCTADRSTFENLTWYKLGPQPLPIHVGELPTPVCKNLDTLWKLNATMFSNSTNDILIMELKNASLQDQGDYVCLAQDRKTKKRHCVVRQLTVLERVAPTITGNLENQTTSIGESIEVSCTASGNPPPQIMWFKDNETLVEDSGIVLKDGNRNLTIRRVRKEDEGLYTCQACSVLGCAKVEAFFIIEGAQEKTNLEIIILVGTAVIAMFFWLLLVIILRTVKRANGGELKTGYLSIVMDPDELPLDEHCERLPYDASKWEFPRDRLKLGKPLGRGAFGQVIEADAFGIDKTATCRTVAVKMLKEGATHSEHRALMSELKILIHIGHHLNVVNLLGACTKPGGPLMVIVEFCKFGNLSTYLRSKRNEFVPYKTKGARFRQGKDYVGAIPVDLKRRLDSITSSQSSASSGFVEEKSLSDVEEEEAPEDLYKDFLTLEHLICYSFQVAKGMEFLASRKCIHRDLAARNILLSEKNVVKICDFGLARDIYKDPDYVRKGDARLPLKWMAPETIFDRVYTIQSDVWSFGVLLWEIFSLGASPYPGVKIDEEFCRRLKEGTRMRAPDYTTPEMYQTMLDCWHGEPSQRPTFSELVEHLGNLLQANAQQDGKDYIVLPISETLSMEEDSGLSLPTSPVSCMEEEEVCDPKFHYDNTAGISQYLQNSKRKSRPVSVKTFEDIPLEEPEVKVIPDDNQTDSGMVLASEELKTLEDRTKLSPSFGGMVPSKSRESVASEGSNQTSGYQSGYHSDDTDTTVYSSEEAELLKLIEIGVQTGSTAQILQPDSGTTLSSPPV", "assay": "Inhibition of VEGFR2 (unknown origin)"}, "[12]": {"molecular_target": "T2, Tyrosine-protein kinase ABL1", "assay": "Inhibition of ABL1 (unknown origin) relative to control", "settings": "concentration not given here"}, "[13]": {"molecular_target": "T1, Eukaryotic translation initiation factor 4E", "assay": "Inhibition of eIF4E phosphorylation in human HeLa cells", "format": "cell-based"}, "[14]": {"molecular_target": "MAP kinase-interacting serine/threonine-protein kinase 1 (Homo sapiens) (UniProt Q9BUB5)", "sequence (Q9BUB5 whole entry, looked up)": "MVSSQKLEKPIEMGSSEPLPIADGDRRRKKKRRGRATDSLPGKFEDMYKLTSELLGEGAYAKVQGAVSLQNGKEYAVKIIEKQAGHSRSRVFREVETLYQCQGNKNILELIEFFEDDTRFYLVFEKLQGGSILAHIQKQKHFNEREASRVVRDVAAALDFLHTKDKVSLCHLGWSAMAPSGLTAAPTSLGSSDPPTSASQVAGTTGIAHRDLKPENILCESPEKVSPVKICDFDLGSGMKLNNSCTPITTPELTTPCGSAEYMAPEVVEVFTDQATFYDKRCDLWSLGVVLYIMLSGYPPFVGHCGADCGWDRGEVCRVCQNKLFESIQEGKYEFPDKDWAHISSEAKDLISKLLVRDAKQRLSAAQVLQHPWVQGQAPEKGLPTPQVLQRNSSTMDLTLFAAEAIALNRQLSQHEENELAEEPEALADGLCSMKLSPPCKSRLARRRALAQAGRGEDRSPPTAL", "assay": "Inhibition of MNK1 (unknown origin) relative to control", "settings": "concentration not given here"}, "[15]": {"assay": "Drug exposure in mouse at 5 mg/kg,po", "format": "ADME, organism-based", "set-up": "dose 5 mg/kg, route po", "settings": "in vivo", "summary_of_the_method": "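Mice received a single oral dose of 5 mg kg⁻¹. Exposure was described by oral bioavailability F (%), Cmax (ng mL⁻¹) and AUC0−t (last) (ng h mL⁻¹).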"}}}
{"smiles": "NC(=O)c1ncn([C@@H]2O[C@H](CO)[C@@H](O)[C@H]2O)n1", "note": "[RIBAVIRIN]", "values": [{"measurement": "Kd", "setting": "[1]", "result": 8400, "unit": "nM"}]}
{"smiles": "CC(C)Oc1cc(-c2cccnc2)ccc1C(N)=O", "values": [{"measurement": "solubility", "setting": "[2]", "result": 45, "unit": "µg/mL"}]}
{"smiles": "O=C(c1ccc(-c2cn3c(-c4ccc(O)cc4)cnc3cn2)cc1)N1CCOCC1", "values": [{"measurement": "solubility", "setting": "[3]", "result": 11.5, "unit": "µg/mL"}]}
{"smiles": "CN1CCN(C(=O)c2ccc(-c3ccc4ncc(-c5ccc(C#N)cc5)n4n3)cc2)CC1", "values": [{"measurement": "IC50", "setting": "[4]", "result": 30, "unit": "nM"}]}
{"smiles": "N#Cc1ccc(-c2cnc3ccc(-c4ccc(C(=O)N5CCOCC5)cc4)cn23)cc1", "note": "[TINODASERTIB]", "values": [{"measurement": "inhibition in vivo at 50 mg/kg", "setting": "K562 [5]", "result": 110, "unit": "%"}, {"measurement": "inhibition in vivo at 25 mg/kg", "setting": "K562 [6]", "result": 107, "unit": "%"}]}
{"smiles": "CCN1CCN(Cc2ccc(NC(=O)COc3ccc(-c4cccnc4)cc3)cc2C(F)(F)F)CC1", "values": [{"measurement": "IC50", "setting": "[7]", "result": "> 10000", "unit": "nM"}]}
{"smiles": "CC(=O)N1CCN(C(=O)c2ccc(-c3cn4c(-c5ccc(O)cc5)cnc4cn3)cc2)CC1", "values": [{"measurement": "solubility", "setting": "[3]", "result": 144, "unit": "µg/mL"}]}
{"smiles": "CCN1CCN(Cc2ccc(NC(=O)CNc3ccc(-c4ccc(NC(=O)C5CC5)nc4)cc3)cc2C(F)(F)F)CC1", "values": [{"measurement": "IC50", "setting": "[8]", "result": "< 24", "unit": "nM"}, {"measurement": "half-life", "setting": "[9]", "result": 2.1, "unit": "h"}, {"measurement": "IC50", "setting": "[10]", "result": "< 24", "unit": "nM"}, {"measurement": "IC50", "setting": "[11]", "result": "< 24", "unit": "nM"}]}
{"smiles": "CN1CCN(C(=O)c2ccc(-c3cn4c(-c5ccc(O)cc5)cnc4cn3)cc2)CC1", "values": [{"measurement": "solubility", "setting": "[3]", "result": 144, "unit": "µg/mL"}]}
{"smiles": "CN1CCN(Cc2ccc(NC(=O)CNc3ccc(-c4ccc(NC(=O)C5CC5)nc4)cc3F)cc2C(F)(F)F)CC1", "values": [{"measurement": "IC50", "setting": "[8]", "result": "< 24", "unit": "nM"}, {"measurement": "IC50", "setting": "[10]", "result": "< 24", "unit": "nM"}, {"measurement": "inhibition", "setting": "[12]", "result": "> 90", "unit": "%"}, {"measurement": "IC50", "setting": "[11]", "result": "< 24", "unit": "nM"}, {"measurement": "IC50", "setting": "[13]", "result": 280, "unit": "nM"}, {"measurement": "inhibition", "setting": "[14]", "result": "> 90", "unit": "%"}]}
{"smiles": "CC(C)Oc1cc(-c2cncc(-c3cnn(C4COC4)c3)c2)ccc1C(N)=O", "values": [{"measurement": "AUC", "setting": "[15]", "result": 2080, "unit": "ng·h/mL"}, {"measurement": "IC50", "setting": "[13]", "result": 200, "unit": "nM"}, {"measurement": "inhibition", "setting": "[14]", "result": "> 90", "unit": "%"}]}
{"smiles": "CN1CCN(C(=O)c2ccc(-c3cn4c(-c5ccc(C(=O)NO)cc5)cnc4cn3)cc2)CC1", "values": [{"measurement": "IC50", "setting": "[4]", "result": 30, "unit": "nM"}]}
{"smiles": "CCN1CCN(Cc2ccc(NC(=O)CNc3ccc(-c4cccnc4)cc3)cc2C(F)(F)F)CC1", "values": [{"measurement": "IC50", "setting": "[7]", "result": "> 10000", "unit": "nM"}]}
